Test results taken from ChEMBL document CHEMBL3797186, “Single Residue Substitutions That Confer Voltage-Gated Sodium Ion Channel Subtype Selectivity in the NaV1.7 Inhibitory Peptide GpTx-1” (J Med Chem, 2016).
Positions of bridges follow the written chain, without caps; N, C: chain ends. Non-standard residues stand in square brackets, D forms with d. Residues, ends and D or L forms follow the SMILES beside them. 1Nal = N[C@@H](Cc1cccc2ccccc12)C(=O)O

What was measured:
[1] = biological target: Sodium channel protein type 9 subunit alpha (Homo sapiens, UniProt Q15858); assay: Inhibition of human Nav1.7 expressed in HEK293 cells assessed as inward peak current by ion-works quattro patch clamp electrophysiology method; type: cell-based
Sodium channel protein type 9 subunit alpha, sequence (Q15858 whole entry): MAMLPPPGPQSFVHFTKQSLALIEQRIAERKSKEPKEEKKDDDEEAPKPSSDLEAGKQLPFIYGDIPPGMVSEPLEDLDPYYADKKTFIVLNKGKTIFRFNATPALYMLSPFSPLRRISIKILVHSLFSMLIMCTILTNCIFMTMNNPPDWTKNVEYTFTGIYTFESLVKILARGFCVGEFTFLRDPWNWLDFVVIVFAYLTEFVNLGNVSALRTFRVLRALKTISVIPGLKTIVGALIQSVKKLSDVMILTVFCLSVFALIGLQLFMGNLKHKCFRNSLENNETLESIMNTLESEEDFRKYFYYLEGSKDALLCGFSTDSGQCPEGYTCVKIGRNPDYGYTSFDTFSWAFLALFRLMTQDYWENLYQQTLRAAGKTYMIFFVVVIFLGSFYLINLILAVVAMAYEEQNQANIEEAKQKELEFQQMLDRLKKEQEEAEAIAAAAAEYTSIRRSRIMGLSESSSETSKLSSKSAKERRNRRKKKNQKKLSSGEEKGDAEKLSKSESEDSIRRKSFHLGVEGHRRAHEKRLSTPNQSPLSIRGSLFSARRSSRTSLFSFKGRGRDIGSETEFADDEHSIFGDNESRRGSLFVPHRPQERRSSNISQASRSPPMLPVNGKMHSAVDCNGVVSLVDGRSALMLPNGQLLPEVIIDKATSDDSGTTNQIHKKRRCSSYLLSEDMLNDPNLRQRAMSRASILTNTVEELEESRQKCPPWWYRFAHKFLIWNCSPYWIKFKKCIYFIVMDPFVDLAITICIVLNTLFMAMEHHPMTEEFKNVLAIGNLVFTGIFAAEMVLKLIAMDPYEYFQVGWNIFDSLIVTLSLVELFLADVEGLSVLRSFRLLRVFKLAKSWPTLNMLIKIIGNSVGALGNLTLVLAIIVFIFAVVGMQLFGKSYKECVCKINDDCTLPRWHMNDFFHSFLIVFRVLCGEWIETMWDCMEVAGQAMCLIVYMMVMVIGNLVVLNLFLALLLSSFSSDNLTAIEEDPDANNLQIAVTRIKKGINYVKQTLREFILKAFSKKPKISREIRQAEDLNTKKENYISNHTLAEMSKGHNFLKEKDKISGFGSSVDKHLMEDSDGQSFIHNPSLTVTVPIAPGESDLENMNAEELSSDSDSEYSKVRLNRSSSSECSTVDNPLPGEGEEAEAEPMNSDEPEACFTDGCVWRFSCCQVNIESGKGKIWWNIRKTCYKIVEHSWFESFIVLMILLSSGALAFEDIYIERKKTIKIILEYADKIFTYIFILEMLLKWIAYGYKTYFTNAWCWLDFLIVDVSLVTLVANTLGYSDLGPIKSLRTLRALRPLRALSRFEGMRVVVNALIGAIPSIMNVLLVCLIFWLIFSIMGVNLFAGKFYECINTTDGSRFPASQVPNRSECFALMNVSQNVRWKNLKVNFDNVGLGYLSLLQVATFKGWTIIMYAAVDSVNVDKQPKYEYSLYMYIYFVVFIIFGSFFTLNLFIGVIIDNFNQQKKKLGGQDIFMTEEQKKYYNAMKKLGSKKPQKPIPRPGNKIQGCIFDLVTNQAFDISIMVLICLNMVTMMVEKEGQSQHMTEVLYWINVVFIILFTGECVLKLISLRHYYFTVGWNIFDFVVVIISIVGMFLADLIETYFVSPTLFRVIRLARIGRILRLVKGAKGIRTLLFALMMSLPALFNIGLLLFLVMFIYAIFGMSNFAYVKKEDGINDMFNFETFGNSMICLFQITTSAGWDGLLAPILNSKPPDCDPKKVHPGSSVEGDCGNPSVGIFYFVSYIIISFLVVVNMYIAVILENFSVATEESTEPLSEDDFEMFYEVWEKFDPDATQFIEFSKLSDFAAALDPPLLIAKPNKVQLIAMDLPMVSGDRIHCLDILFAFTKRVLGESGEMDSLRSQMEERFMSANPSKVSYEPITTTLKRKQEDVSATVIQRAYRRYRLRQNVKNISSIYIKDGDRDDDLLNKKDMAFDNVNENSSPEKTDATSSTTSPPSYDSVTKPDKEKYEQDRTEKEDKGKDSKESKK

[2] = biological target: Sodium channel protein type 5 subunit alpha (Homo sapiens, UniProt Q14524); assay: Inhibition of human Nav1.5 expressed in HEK293 cells assessed as inward peak current by ion-works quattro patch clamp electrophysiology method; type: cell-based
Sodium channel protein type 5 subunit alpha, sequence (Q14524 whole entry): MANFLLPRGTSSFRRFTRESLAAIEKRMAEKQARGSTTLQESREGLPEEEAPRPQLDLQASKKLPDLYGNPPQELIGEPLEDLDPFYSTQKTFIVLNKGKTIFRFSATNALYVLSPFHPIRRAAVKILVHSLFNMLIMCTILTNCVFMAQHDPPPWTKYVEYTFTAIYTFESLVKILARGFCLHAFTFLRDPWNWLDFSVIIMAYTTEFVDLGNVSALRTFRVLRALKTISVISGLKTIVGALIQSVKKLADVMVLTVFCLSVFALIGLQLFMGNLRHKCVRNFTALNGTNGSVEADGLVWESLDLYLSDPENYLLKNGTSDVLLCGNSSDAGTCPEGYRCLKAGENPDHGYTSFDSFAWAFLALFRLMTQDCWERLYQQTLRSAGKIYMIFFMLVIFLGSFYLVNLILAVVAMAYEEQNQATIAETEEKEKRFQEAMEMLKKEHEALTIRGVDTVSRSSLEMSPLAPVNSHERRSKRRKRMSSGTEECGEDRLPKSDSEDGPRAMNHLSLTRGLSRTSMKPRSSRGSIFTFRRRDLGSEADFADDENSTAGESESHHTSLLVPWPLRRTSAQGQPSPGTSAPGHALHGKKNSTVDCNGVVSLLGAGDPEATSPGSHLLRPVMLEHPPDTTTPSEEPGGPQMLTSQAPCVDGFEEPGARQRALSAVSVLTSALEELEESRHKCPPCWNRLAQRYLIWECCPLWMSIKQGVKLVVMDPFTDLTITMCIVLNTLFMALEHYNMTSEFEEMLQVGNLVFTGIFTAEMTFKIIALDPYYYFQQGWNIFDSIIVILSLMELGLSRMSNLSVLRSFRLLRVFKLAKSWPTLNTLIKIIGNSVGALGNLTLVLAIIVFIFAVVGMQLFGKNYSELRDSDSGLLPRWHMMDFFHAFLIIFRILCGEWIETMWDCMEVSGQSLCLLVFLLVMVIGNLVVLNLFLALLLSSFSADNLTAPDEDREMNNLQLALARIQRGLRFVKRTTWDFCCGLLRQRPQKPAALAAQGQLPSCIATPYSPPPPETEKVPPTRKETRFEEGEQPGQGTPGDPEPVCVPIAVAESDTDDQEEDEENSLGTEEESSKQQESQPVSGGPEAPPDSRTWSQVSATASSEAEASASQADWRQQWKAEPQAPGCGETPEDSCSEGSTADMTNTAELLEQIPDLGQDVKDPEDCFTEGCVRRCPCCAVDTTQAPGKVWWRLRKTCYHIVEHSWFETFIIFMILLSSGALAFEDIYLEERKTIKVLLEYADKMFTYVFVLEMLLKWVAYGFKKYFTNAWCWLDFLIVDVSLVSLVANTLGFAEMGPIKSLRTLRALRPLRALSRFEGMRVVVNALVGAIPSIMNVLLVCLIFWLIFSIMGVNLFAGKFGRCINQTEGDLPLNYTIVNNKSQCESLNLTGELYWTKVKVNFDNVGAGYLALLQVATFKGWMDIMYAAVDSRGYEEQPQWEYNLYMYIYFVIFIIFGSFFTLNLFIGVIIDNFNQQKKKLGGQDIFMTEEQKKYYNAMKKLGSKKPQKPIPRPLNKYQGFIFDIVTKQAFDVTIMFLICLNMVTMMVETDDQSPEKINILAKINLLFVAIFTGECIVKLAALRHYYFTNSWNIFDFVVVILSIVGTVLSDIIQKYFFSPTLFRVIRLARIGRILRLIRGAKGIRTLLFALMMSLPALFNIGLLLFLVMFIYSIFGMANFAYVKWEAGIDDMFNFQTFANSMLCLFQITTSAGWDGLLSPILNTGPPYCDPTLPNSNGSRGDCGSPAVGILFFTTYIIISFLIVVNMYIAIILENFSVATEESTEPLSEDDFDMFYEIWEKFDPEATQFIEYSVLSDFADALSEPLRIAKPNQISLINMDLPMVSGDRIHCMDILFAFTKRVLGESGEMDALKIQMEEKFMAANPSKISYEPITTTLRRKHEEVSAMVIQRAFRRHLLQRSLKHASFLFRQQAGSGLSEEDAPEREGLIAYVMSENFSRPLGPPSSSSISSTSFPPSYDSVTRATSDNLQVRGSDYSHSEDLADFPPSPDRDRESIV
In short: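 Stable HEK293 line expressing human NaV1.5, recorded by population patch clamp on the IonWorks Quattro.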

Q: Which IC50 [1] does the source give for `CC[C@H](C)[C@@H]1NC(=O)[C@@H]2CSSC[C@@H]3NC(=O)[C@H](C(C)C)NC(=O)[C@H](CC(C)C)NC(=O)[C@H](CC(N)=O)NC(=O)[C@@H]4CCCN4C(=O)[C@H](CCCNC(=N)N)NC(=O)[C@H](CSSC[C@H](NC(=O)[C@@H](N)CC(=O)O)C(=O)N[C@@H](CC(C)C)C(=O)NCC(=O)N[C@@H](Cc4ccccc4)C(=O)N[C@@H](CCSC)C(=O)N[C@@H](CCCNC(=N)N)C(=O)N[C@@H](CCCCN)C(=O)N2)NC(=O)[C@H](CSSC[C@@H](C(=O)N[C@@H](CCCCN)C(=O)N[C@@H](Cc2ccc(O)cc2)C(=O)N[C@H](C(=O)N[C@@H](Cc2ccccc2)C(N)=O)C(C)C)NC(=O)[C@H](Cc2c[nH]c4ccccc24)NC(=O)[C@H](CCCCN)NC(=O)[C@H](Cc2cnc[nH]2)NC(=O)[C@H](CCC(=O)O)NC(=O)[C@H](CCCNC(=N)N)NC(=O)[C@H](CO)NC3=O)NC(=O)[C@H](CCCCN)NC(=O)[C@H](CC(=O)O)NC(=O)[C@H](CC(N)=O)NC(=O)[C@H](CC(=O)O)NC(=O)[C@@H]2CCCN2C1=O` (H-DCLGFMRKCIPDNDKCCRPNLVCSREHKWCKYVF-NH2; disulfide 2-17, 9-23, 16-30) here?
A: 690 nM

Q: What about the IC50 [2] of the same compound?
A: > 5000 nM

Q: `CC[C@H](C)[C@@H]1NC(=O)[C@@H]2CSSC[C@@H]3NC(=O)[C@H](C(C)C)NC(=O)[C@H](CC(C)C)NC(=O)[C@H](CC(N)=O)NC(=O)[C@@H]4CCCN4C(=O)[C@H](CCCNC(=N)N)NC(=O)[C@H](CSSC[C@H](NC(=O)[C@@H](N)CC(=O)O)C(=O)N[C@@H](CC(C)C)C(=O)NCC(=O)N[C@@H](Cc4ccccc4)C(=O)N[C@@H](CCSC)C(=O)N[C@@H](CCCNC(=N)N)C(=O)N[C@@H](CCCCN)C(=O)N2)NC(=O)[C@H](CSSC[C@@H](C(=O)N[C@@H](CCCCN)C(=O)N[C@@H](Cc2ccc(O)cc2)C(=O)N[C@H](C(=O)N[C@@H](Cc2ccccc2)C(N)=O)C(C)C)NC(=O)[C@H](Cc2c[nH]c4ccccc24)NC(=O)[C@H](CCCCN)NC(=O)[C@H](Cc2cnc[nH]2)NC(=O)[C@H]([C@@H](C)O)NC(=O)[C@H](CCCNC(=N)N)NC(=O)[C@H](CO)NC3=O)NC(=O)[C@H](CCCCN)NC(=O)[C@H](CC(=O)O)NC(=O)[C@H](CCCNC(=N)N)NC(=O)[C@H](CC(=O)O)NC(=O)[C@@H]2CCCN2C1=O` (H-DCLGFMRKCIPDRDKCCRPNLVCSRTHKWCKYVF-NH2; disulfide 2-17, 9-23, 16-30) was tested. Which IC50 [1] did it give?
A: 140 nM

Q: And the IC50 [2]?
A: > 5000 nM

Q: With `CC[C@H](C)[C@@H]1NC(=O)[C@@H]2CSSC[C@@H]3NC(=O)[C@H](C(C)C)NC(=O)[C@H](CC(C)C)NC(=O)[C@H](CC(N)=O)NC(=O)[C@@H]4CCCN4C(=O)[C@H](CCCNC(=N)N)NC(=O)[C@H](CSSC[C@H](NC(=O)[C@@H](N)CC(=O)O)C(=O)N[C@@H](CC(C)C)C(=O)NCC(=O)N[C@@H](Cc4ccccc4)C(=O)N[C@@H](CCSC)C(=O)N[C@@H](CCCNC(=N)N)C(=O)N[C@@H](CCCCN)C(=O)N2)NC(=O)[C@H](CSSC[C@@H](C(=O)N[C@@H](CCCCN)C(=O)N[C@@H](Cc2ccc(O)cc2)C(=O)N[C@H](C(=O)N[C@@H](Cc2ccccc2)C(N)=O)C(C)C)NC(=O)[C@H](Cc2c[nH]c4ccccc24)NC(=O)[C@H](CCCCN)NC(=O)[C@H](Cc2cnc[nH]2)NC(=O)[C@H](Cc2c[nH]c4ccccc24)NC(=O)[C@H](CCCNC(=N)N)NC(=O)[C@H](CO)NC3=O)NC(=O)[C@H](CCCCN)NC(=O)[C@H](CC(=O)O)NC(=O)[C@H](CC(N)=O)NC(=O)[C@H](CC(=O)O)NC(=O)[C@@H]2CCCN2C1=O` (H-DCLGFMRKCIPDNDKCCRPNLVCSRWHKWCKYVF-NH2; disulfide 2-17, 9-23, 16-30) as the compound, how does the IC50 [1] read?
A: 50 nM

Q: And the IC50 [2]?
A: 3600 nM

Q: Which results are given for `CC[C@H](C)[C@@H]1NC(=O)[C@@H]2CSSC[C@@H]3NC(=O)[C@H](C(C)C)NC(=O)[C@H](CC(C)C)NC(=O)[C@H](CC(N)=O)NC(=O)[C@@H]4CCCN4C(=O)[C@H](CCCNC(=N)N)NC(=O)[C@H](CSSC[C@H](NC(=O)[C@@H](N)CC(=O)O)C(=O)N[C@@H](CC(C)C)C(=O)NCC(=O)N[C@@H](Cc4ccccc4)C(=O)N[C@@H](CCSC)C(=O)N[C@@H](CCCNC(=N)N)C(=O)N[C@@H](CCCCN)C(=O)N2)NC(=O)[C@H](CSSC[C@@H](C(=O)N[C@@H](CCCCN)C(=O)N[C@@H](Cc2ccc(O)cc2)C(=O)N[C@H](C(=O)N[C@@H](Cc2ccccc2)C(N)=O)C(C)C)NC(=O)[C@H](Cc2c[nH]c4ccccc24)NC(=O)[C@H](CCCCN)NC(=O)[C@H](Cc2cccc4ccccc24)NC(=O)[C@H]([C@@H](C)O)NC(=O)[C@H](CCCNC(=N)N)NC(=O)[C@H](CO)NC3=O)NC(=O)[C@H](CCCCN)NC(=O)[C@H](CC(=O)O)NC(=O)[C@H](CC(N)=O)NC(=O)[C@H](CC(=O)O)NC(=O)[C@@H]2CCCN2C1=O` (H-DCLGFMRKCIPDNDKCCRPNLVCSRT[1Nal]KWCKYVF-NH2; disulfide 2-17, 9-23, 16-30)?
A: IC50 [1]: 250 nM; IC50 [2]: 900 nM

Q: `CC[C@H](C)[C@@H]1NC(=O)[C@@H]2CSSC[C@@H]3NC(=O)[C@H](C(C)C)NC(=O)[C@H](Cc4cccc5ccccc45)NC(=O)[C@H](CC(N)=O)NC(=O)[C@@H]4CCCN4C(=O)[C@H](CCCNC(=N)N)NC(=O)[C@H](CSSC[C@H](NC(=O)[C@@H](N)CC(=O)O)C(=O)N[C@@H](CC(C)C)C(=O)NCC(=O)N[C@@H](Cc4ccccc4)C(=O)N[C@@H](CCSC)C(=O)N[C@@H](CCCNC(=N)N)C(=O)N[C@@H](CCCCN)C(=O)N2)NC(=O)[C@H](CSSC[C@@H](C(=O)N[C@@H](CCCCN)C(=O)N[C@@H](Cc2ccc(O)cc2)C(=O)N[C@H](C(=O)N[C@@H](Cc2ccccc2)C(N)=O)C(C)C)NC(=O)[C@H](Cc2c[nH]c4ccccc24)NC(=O)[C@H](CCCCN)NC(=O)[C@H](Cc2c[nH]cn2)NC(=O)[C@H]([C@@H](C)O)NC(=O)[C@H](CCCNC(=N)N)NC(=O)[C@H](CO)NC3=O)NC(=O)[C@H](CCCCN)NC(=O)[C@H](CC(=O)O)NC(=O)[C@H](CC(N)=O)NC(=O)[C@H](CC(=O)O)NC(=O)[C@@H]2CCCN2C1=O` (H-DCLGFMRKCIPDNDKCCRPN[1Nal]VCSRTHKWCKYVF-NH2; disulfide 2-17, 9-23, 16-30) was tested. Which IC50 [1] did it give?
A: 90 nM

Q: And the IC50 [2]?
A: > 5000 nM

Q: How did the IC50 [1] turn out when `CC[C@H](C)[C@@H]1NC(=O)[C@@H]2CSSC[C@@H]3NC(=O)[C@H](C(C)C)NC(=O)[C@H](CC(C)C)NC(=O)[C@H](CC(N)=O)NC(=O)[C@@H]4CCCN4C(=O)[C@H](CCCNC(=N)N)NC(=O)[C@H](CSSC[C@H](NC(=O)[C@@H](N)CC(=O)O)C(=O)N[C@@H](CC(C)C)C(=O)NCC(=O)N[C@@H](Cc4ccccc4)C(=O)N[C@@H](CCSC)C(=O)N[C@@H](CCCNC(=N)N)C(=O)N[C@@H](CCCCN)C(=O)N2)NC(=O)[C@H](CSSC[C@@H](C(=O)N[C@@H](CCCCN)C(=O)N[C@@H](Cc2ccc(O)cc2)C(=O)N[C@H](C(=O)N[C@@H](Cc2ccccc2)C(N)=O)C(C)C)NC(=O)[C@H](Cc2c[nH]c4ccccc24)NC(=O)[C@H](CCCCN)NC(=O)[C@H](Cc2c[nH]cn2)NC(=O)[C@H]([C@@H](C)O)NC(=O)[C@H](CCCNC(=N)N)NC(=O)[C@H](CO)NC3=O)NC(=O)[C@H](CCCCN)NC(=O)[C@H](CC(=O)O)NC(=O)[C@H](CC(N)=O)NC(=O)[C@H](Cc2cccc3ccccc23)NC(=O)[C@@H]2CCCN2C1=O` (H-DCLGFMRKCIP[1Nal]NDKCCRPNLVCSRTHKWCKYVF-NH2; disulfide 2-17, 9-23, 16-30) was run?
A: 100 nM

Q: And the IC50 [2]?
A: > 5000 nM

Q: How did the IC50 [1] turn out when `CC[C@H](C)[C@@H]1NC(=O)[C@@H]2CSSC[C@@H]3NC(=O)[C@H](C(C)C)NC(=O)[C@H](CC(C)C)NC(=O)[C@H](CC(N)=O)NC(=O)[C@@H]4CCCN4C(=O)[C@H](CCCNC(=N)N)NC(=O)[C@H](CSSC[C@H](NC(=O)[C@@H](N)CC(=O)O)C(=O)N[C@@H](CC(C)C)C(=O)NCC(=O)N[C@@H](Cc4ccccc4)C(=O)N[C@@H](CCSC)C(=O)N[C@@H](CCCNC(=N)N)C(=O)N[C@@H](CCCCN)C(=O)N2)NC(=O)[C@H](CSSC[C@@H](C(=O)N[C@@H](CCCCN)C(=O)N[C@@H](Cc2ccc(O)cc2)C(=O)N[C@@H](CCCCN)C(=O)N[C@@H](Cc2ccccc2)C(N)=O)NC(=O)[C@H](Cc2c[nH]c4ccccc24)NC(=O)[C@H](CCCCN)NC(=O)[C@H](Cc2cnc[nH]2)NC(=O)[C@H]([C@@H](C)O)NC(=O)[C@H](CCCNC(=N)N)NC(=O)[C@H](CO)NC3=O)NC(=O)[C@H](CCCCN)NC(=O)[C@H](CC(=O)O)NC(=O)[C@H](CC(N)=O)NC(=O)[C@H](CC(=O)O)NC(=O)[C@@H]2CCCN2C1=O` (H-DCLGFMRKCIPDNDKCCRPNLVCSRTHKWCKYKF-NH2; disulfide 2-17, 9-23, 16-30) was run?
A: 50 nM

Q: And the IC50 [2]?
A: > 5000 nM

Q: What does the source list for `CC[C@H](C)[C@@H]1NC(=O)[C@@H]2CSSC[C@@H]3NC(=O)[C@H](C(C)C)NC(=O)[C@H](CC(C)C)NC(=O)[C@H](CC(N)=O)NC(=O)[C@@H]4CCCN4C(=O)[C@H](CCCNC(=N)N)NC(=O)[C@H](CSSC[C@H](NC(=O)[C@@H](N)CC(=O)O)C(=O)N[C@@H](CC(C)C)C(=O)NCC(=O)N[C@@H](Cc4ccccc4)C(=O)N[C@@H](CCSC)C(=O)N[C@@H](CCCNC(=N)N)C(=O)N[C@@H](CCCCN)C(=O)N2)NC(=O)[C@H](CSSC[C@@H](C(=O)N[C@@H](CCCCN)C(=O)N[C@@H](CCCCN)C(=O)N[C@H](C(=O)N[C@@H](Cc2ccccc2)C(N)=O)C(C)C)NC(=O)[C@H](Cc2c[nH]c4ccccc24)NC(=O)[C@H](CCCCN)NC(=O)[C@H](Cc2cnc[nH]2)NC(=O)[C@H]([C@@H](C)O)NC(=O)[C@H](CCCNC(=N)N)NC(=O)[C@H](CO)NC3=O)NC(=O)[C@H](CCCCN)NC(=O)[C@H](CC(=O)O)NC(=O)[C@H](CC(N)=O)NC(=O)[C@H](CC(=O)O)NC(=O)[C@@H]2CCCN2C1=O` (H-DCLGFMRKCIPDNDKCCRPNLVCSRTHKWCKKVF-NH2; disulfide 2-17, 9-23, 16-30)?
A: IC50 [1]: > 4900 nM; IC50 [2]: > 5000 nM
